Measurements from ChEMBL document CHEMBL5038571, “Design and Synthesis of EZH2-Based PROTACs to Degrade the PRC2 Complex for Targeting the Noncatalytic Activity of EZH2” (J Med Chem, 2021).
Activity calls are given as the source filed them. No cut-off for these calls is given here.

Columns and labels:
WSUDLCL2 [1] = test: Effect on Histone H3 methylation in human WSUDLCL2 cells assessed as reduction in H3K9me3 levels at upto 10 uM incubated for 48 hrs by Western blot analysis; assay type: functional, cell-based; details: dose microM <=10, time 48.0 hrs
Outline: (§1)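 Lysates run on SDS-PAGE and transferred to nitrocellulose. Membranes blocked with 5% skim milk for 2 h, primary antibody applied overnight at 4 °C, then secondary antibody and chemiluminescent detection of histone H3 methylation marks.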

MDA-MB-468 = test: Downregulation of […] mRNA expression in human MDA-MB-468 cells at 10 uM incubated for 48 hrs by qRT-PCR analysis; assay type: functional, cell-based
Outline: (§2)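 Cells treated 48 h. Total RNA extracted with Trizol, reverse-transcribed, and SYBR RT-qPCR run: 95 °C 30 s, then 40 cycles of 95 °C 6 s and 60 °C 20 s. mRNA normalized to the DMSO-treated group. Mean SD of three independent experiments, t-test versus DMSO.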

[2] = biological target: T1, Protein cereblon/Histone-lysine N-methyltransferase EZH2 (Homo sapiens) (UniProt Q15910+Q96SW2); test: PROTAC activity at CRBN E3 ligase/EZH2 in PRC2 complex in human SU-DHL-6 cells assessed as reduction in H3K27me3 level at 1 uM incubated for 48 hrs by Western blot analysis; assay type: cell-based
T1 sequence (Q15910 whole entry, looked up): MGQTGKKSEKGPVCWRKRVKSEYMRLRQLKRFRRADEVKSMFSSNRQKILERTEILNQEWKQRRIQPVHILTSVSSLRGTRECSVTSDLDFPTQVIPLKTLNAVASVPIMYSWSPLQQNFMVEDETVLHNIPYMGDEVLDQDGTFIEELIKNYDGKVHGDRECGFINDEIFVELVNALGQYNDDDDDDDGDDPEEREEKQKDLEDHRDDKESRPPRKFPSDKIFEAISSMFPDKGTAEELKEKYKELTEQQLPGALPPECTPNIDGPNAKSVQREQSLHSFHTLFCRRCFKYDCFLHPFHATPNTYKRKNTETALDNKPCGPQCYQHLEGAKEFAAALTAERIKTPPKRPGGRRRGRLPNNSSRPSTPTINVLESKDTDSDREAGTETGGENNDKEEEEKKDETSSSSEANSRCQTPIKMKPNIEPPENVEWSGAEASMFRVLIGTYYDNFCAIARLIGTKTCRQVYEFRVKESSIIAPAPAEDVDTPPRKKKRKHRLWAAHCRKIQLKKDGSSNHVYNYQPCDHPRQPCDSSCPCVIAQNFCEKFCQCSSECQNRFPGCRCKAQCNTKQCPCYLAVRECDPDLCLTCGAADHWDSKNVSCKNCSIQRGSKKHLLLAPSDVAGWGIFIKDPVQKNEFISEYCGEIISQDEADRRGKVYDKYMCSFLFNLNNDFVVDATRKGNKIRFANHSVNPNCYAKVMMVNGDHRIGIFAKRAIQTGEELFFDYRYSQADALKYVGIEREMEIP
T1 sequence (Q96SW2 whole entry, looked up): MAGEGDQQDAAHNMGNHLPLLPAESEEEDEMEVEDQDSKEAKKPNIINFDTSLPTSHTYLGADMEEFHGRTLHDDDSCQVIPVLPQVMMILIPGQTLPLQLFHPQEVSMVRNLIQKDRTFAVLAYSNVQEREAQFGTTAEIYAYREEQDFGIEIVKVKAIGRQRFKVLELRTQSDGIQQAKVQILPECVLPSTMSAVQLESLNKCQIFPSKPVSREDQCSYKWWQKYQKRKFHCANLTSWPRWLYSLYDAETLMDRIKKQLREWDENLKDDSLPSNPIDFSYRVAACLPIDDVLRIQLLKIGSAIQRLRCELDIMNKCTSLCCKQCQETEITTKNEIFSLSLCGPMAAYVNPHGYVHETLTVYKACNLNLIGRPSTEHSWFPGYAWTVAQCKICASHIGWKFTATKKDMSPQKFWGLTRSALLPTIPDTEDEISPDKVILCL
Outline: (§3)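 Cells cultured in DMEM or RPMI 1640 with 10% FBS and 1% penicillin-streptomycin, 37 °C, 5% CO2; exposed to 1 μM compound for 48 h. Lysates run on SDS-PAGE and transferred to nitrocellulose. Blocked 2 h in 5% skim milk, primary antibody overnight at 4 °C, then secondary antibody. Chemiluminescent detection of PRC2 subunits and H3K27me3.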

[3] = biological target: T1, Protein cereblon/Histone-lysine N-methyltransferase EZH2 (Homo sapiens); test: PROTAC activity at CRBN E3 ligase/EZH2 in PRC2 complex in human DU-145 cells assessed as induction of EZH2 degradation by measuring reduction in EZH2 protein level at 1 uM incubated for 48 hrs by Western blot analysis; assay type: cell-based
Outline: (§4)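 Cancer cell lines exposed to 1 μM compound for 48 h. Lysates immunoblotted (SDS-PAGE, nitrocellulose, 5% milk block, primary antibody overnight at 4 °C) for EZH2, SUZ12, EED, RbAp48 and H3K27me3. Bands quantified by densitometry and normalized to GAPDH.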

[4] = biological target: T1, Protein cereblon/Histone-lysine N-methyltransferase EZH2 (Homo sapiens); test: PROTAC activity at CRBN E3 ligase/EZH2 in PRC2 complex in human LNCaP cells assessed as induction of SUZ12 degradation by measuring reduction in SUZ12 protein level at 1 uM incubated for 48 hrs by Western blot analysis; assay type: cell-based; outline: as §3
[5] = biological target: T1, Protein cereblon/Histone-lysine N-methyltransferase EZH2 (Homo sapiens); test: PROTAC activity at CRBN E3 ligase/EZH2 in PRC2 complex in human WSUDLCL2 cells assessed as downregulation of EZH2 expression at 1 uM pretreated with lenalidomide for 4 hrs followed by compound addition and measured after 48 hrs by Western blot analysis; assay type: cell-based
Outline: (§5)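 WSU-DLCL-2 cells pretreated 4 h with the named inhibitor, then compound added and incubated a further 48 h. EZH2, SUZ12, EED and RbAp48 measured by western blot (nitrocellulose transfer, skim-milk block, primary antibody overnight at 4 °C, chemiluminescent detection).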

[6] = biological target: T1, Protein cereblon/Histone-lysine N-methyltransferase EZH2 (Homo sapiens); test: PROTAC activity at CRBN E3 ligase/EZH2 in PRC2 complex in human WSUDLCL2 cells assessed as downregulation of RbAp48 expression at 1 uM pretreated with GSK126 for 4 hrs followed by compound addition and measured after 48 hrs by Western blot analysis; assay type: cell-based; outline: as §5
[7] = biological target: T1, Protein cereblon/Histone-lysine N-methyltransferase EZH2 (Homo sapiens); test: PROTAC activity at CRBN E3 ligase/EZH2 in PRC2 complex in human WSUDLCL2 cells assessed as induction of EED degradation incubated for 48 hrs by Western blot analysis; assay type: cell-based; details: dose 1-10 µM
[8] = biological target: T1, Protein cereblon/Histone-lysine N-methyltransferase EZH2 (Homo sapiens); test: PROTAC activity at CRBN E3 ligase/EZH2 in PRC2 complex in human A2780 cells assessed as reduction in H3K27me3 level at 1 uM incubated for 48 hrs by Western blot analysis; assay type: cell-based; outline: as §4
[9] = biological target: T1, Protein cereblon/Histone-lysine N-methyltransferase EZH2 (Homo sapiens); test: PROTAC activity at CRBN E3 ligase/EZH2 in PRC2 complex in human WSUDLCL2 cells assessed as induction of RbAp48 degradation at 10 uM incubated for 48 hrs by Western blot analysis; assay type: cell-based
NCI-H1299 = test: Antiproliferative activity against EZH2-knockdown human NCI-H1299 cells assessed as inhibition of cell growth at 10 uM treated for 9 days by optical microscopic analysis; assay type: functional, cell-based; details: time 9.0 day
Outline: (§6)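 Cells seeded at 5 × 10³ per well, grown 24 h, then exposed to compound at 10 μM for 9 days with medium refreshed. Cells were photographed and counted on days 1, 3, 5, 7 and 9. For lines 1-2, EZH2-targeting or control shRNA was induced in the cells. Mean SD of three independent experiments; t-test against control.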

WSUDLCL2 [10] = test: Inhibition of PRC2 in human WSUDLCL2 cells assessed as suppression H3K27 trimethylation incubated for 48 hrs by Western blot analysis; assay type: cell-based; outline: as §1
WSUDLCL2 [11] = test: Antiproliferative activity against human WSUDLCL2 cells harboring EZH2-Y641F mutant assessed as inhibition of cell growth incubated for 3 to 7 days by optical microscopic analysis (Rvb= 4.92 uM); assay type: functional, cell-based
A549 [12] = test: Downregulation of ARL6IP mRNA expression in human A549 cells at 10 uM incubated for 48 hrs by qRT-PCR analysis; assay type: functional, cell-based; outline: as §2
[13] = biological target: T1, Protein cereblon/Histone-lysine N-methyltransferase EZH2 (Homo sapiens); test: PROTAC activity at CRBN E3 ligase/EZH2 in PRC2 complex in human WSUDLCL2 cells assessed as induction of EED degradation at 10 uM incubated for 48 hrs by Western blot analysis; assay type: cell-based
[14] = biological target: T1, Protein cereblon/Histone-lysine N-methyltransferase EZH2 (Homo sapiens); test: PROTAC activity at CRBN E3 ligase/EZH2 in PRC2 complex in human WSUDLCL2 cells assessed as downregulation of EED expression at 1 uM pretreated with EPZ6438 for 4 hrs followed by compound addition and measured after 48 hrs by Western blot analysis; assay type: cell-based; outline: as §5
A549 [15] = test: Antiproliferative activity against EZH2-knockdown human A549 cells assessed as inhibition of cell growth at 10 uM treated for 9 days by optical microscopic analysis; assay type: functional, cell-based; details: time 9.0 day; outline: as §6
[16] = biological target: T1, Protein cereblon/Histone-lysine N-methyltransferase EZH2 (Homo sapiens); test: PROTAC activity at CRBN E3 ligase/EZH2 in PRC2 complex in human WSUDLCL2 cells assessed as effect on EZH2 mRNA expression at 1 uM incubated for 48 hrs by RT-qPCR analysis; assay type: cell-based
Outline: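 WSU-DLCL-2 cells treated 48 h with 1 μM compound. Total RNA extracted with Trizol and reverse-transcribed. SYBR qPCR run as 95 °C 30 s, then 40 cycles of 95 °C 6 s and 60 °C 20 s. PRC2 subunit mRNA normalized to the DMSO-treated group; mean SD, t-test.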

[17] = biological target: Histone-binding protein RBBP4 (Homo sapiens) (UniProt Q09028); test: Binding affinity to RbAp48 in human WSUDLCL2 cells assessed as thermal stability by measuring shift in temperature at 60 uM pretreated with proteasome inhibitor MG132 for 1 hr followed by compound addition incubated for 2 hrs by cellular thermal shift based Western blot analysis; assay type: cell-based
Chain of Histone-binding protein RBBP4 (Homo sapiens) (Q09028 whole entry): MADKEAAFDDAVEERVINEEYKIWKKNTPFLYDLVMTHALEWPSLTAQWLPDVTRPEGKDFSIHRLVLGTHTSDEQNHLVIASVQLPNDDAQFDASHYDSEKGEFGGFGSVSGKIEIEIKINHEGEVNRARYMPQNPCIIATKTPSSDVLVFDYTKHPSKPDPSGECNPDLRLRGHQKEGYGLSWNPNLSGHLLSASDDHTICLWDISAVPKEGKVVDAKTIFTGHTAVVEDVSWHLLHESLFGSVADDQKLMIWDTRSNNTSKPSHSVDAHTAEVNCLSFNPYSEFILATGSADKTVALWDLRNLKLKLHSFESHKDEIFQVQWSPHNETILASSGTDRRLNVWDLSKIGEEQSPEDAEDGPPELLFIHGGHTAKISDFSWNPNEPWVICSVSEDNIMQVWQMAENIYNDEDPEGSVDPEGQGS
Outline: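 Cellular thermal shift: cells suspended at 1.5 × 10⁶/mL and pretreated with MG-132 (5 μM, 1 h), then given 60 μM compound for 2 h with a DMSO control. Cells were lysed in RIPA with cocktail for 1 h. Supernatant aliquots were heated 6 min at 45, 48, 51, 54, 57 and 60 °C and centrifuged 15 min. Soluble protein was immunoblotted; bands quantified by densitometry; three independent experiments.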

CCN(c1cc(-c2ccc(CN3CCN(CCCCCCCOc4cccc5c4C(=O)N(C4CCC(=O)NC4=O)C5=O)CC3)cc2)cc(C(=O)NCc2c(C)cc(C)[nH]c2=O)c1C)C1CCOCC1 (centres undefined)
Activity (WSUDLCL2 [1]): inactive | Activity (MDA-MB-468): Active | Activity [2]: Active | Activity [3]: Active | Activity [4]: Active | Activity [5]: inactive | Activity [6]: inactive | Activity [7]: Dose-Dependent Effect | Activity [8]: Active | Activity [9]: inactive | Activity (NCI-H1299): Active | inhibition (WSUDLCL2 [10]): Dose-Dependent Effect | IC50 (WSUDLCL2 [11]): 3.69 µM | Activity (A549 [12]): Active | Activity [13]: inactive | Activity [14]: inactive | Activity (A549 [15]): Active | Activity [16]: inactive | Activity [17]: inactive
